According to ChEMBL document CHEMBL4043068, “(±)-Uncarilins A and B, Dimeric Isoechinulin-Type Alkaloids from Uncaria rhynchophylla” (J Nat Prod, 2017):
The source made the active and inactive calls. The calls are words filed in the database; no cut-off is given here.

What was measured:
Assay type in all cases: functional, cell-based
[1] = molecular target: T1, 5-hydroxytryptamine receptor 2C (Homo sapiens) (UniProt P28335); test: Agonist activity at human 5HT2C receptor expressed in HEK293 cells incubated for 1 hr by Fluo-8 dye based calcium assay
T1 sequence (whole entry): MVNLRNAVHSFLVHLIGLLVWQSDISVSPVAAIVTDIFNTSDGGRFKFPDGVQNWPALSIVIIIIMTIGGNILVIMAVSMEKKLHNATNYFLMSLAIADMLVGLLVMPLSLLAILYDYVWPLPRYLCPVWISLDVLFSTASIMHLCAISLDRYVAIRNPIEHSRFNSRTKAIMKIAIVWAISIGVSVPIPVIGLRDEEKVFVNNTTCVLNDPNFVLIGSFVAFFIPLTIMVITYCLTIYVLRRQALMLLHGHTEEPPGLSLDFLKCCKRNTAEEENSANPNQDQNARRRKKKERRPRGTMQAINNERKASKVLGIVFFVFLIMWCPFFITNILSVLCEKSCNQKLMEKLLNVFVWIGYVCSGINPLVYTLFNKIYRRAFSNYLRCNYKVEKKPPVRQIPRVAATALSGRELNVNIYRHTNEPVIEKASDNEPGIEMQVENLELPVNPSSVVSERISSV
Outline: (§1)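 HEK293 cells stably expressing the human receptor, kept in DMEM with 10% FBS, seeded at 4 × 10^4 cells/well on Matrigel-coated plates and incubated overnight (5% CO2, 37 °C). Fluo-8 wash-free calcium dye loaded for 1 h at 37 °C. Samples in Hank's balanced salt solution, tested at 0.25 mM. Calcium fluorescence read on a FlexStation3 plate reader.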

[2] = molecular target: T2, 5-hydroxytryptamine receptor 1A (Homo sapiens) (UniProt P08908); test: Agonist activity at human 5HT1A receptor expressed in HEK293 cells incubated for 1 hr by Fluo-8 dye based calcium assay; outline: as §1
T2 sequence (whole entry): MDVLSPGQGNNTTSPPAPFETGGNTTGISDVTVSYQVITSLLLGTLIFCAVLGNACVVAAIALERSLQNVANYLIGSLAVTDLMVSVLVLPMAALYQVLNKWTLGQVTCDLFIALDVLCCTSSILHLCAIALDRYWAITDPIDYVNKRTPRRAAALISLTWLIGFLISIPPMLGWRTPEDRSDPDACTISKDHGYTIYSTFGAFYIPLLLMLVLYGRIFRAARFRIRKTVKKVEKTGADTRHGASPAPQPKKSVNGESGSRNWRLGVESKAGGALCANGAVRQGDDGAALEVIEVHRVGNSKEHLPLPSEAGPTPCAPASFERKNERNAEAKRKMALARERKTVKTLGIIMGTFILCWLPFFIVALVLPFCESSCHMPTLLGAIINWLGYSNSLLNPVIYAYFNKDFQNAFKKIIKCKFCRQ

[3] = molecular target: T3, Melatonin receptor type 1B (Homo sapiens) (UniProt P49286); test: Agonist activity at human MT2 receptor expressed in HEK293 cells incubated for 1 hr by Fluo-8 dye based calcium assay; outline: as §1
T3 sequence (whole entry): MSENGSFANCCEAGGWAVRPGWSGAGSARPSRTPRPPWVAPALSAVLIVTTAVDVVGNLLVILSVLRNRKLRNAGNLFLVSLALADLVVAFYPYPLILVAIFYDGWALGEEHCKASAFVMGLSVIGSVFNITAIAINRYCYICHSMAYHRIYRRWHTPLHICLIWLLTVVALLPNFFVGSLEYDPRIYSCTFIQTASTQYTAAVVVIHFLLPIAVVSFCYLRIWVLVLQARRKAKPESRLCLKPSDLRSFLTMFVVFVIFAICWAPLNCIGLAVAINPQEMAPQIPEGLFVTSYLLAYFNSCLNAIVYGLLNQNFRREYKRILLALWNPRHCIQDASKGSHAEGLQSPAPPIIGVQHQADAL

[4] = molecular target: Melatonin receptor type 1A (Homo sapiens) (UniProt P48039); test: Agonist activity at human MT1 receptor expressed in HEK293 cells incubated for 1 hr by Fluo-8 dye based calcium assay; outline: as §1
Sequence of Melatonin receptor type 1A (Homo sapiens) (P48039 whole entry): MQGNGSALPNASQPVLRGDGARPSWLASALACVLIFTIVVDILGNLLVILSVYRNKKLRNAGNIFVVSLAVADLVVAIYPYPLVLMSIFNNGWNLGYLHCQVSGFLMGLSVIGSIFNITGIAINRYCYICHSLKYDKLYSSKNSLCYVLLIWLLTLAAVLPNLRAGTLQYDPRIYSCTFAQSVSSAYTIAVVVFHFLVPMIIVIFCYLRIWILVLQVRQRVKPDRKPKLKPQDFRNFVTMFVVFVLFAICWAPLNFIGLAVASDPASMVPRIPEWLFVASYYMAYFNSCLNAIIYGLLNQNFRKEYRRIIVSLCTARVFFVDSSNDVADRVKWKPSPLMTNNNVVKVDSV

| SMILES | Activity [1] | Activity [2] | Activity [3] | Activity [4] |
| --- | --- | --- | --- | --- |
| C=CC(C)(C)c1[nH]c2ccccc2c1[C@H]1[C@H](c2c(C(C)(C)C=C)[nH]c3ccccc23)[C@]2(NC(=O)[C@@H](C)NC2=O)[C@@]12NC(=O)[C@@H](C)NC2=O | inactive | inactive | 52.4% | 11.3% |
| C=CC(C)(C)c1[nH]c2ccccc2c1[C@H]1[C@H](c2c(C(C)(C)C=C)[nH]c3ccccc23)[C@]2(NC(=O)[C@H](C)NC2=O)[C@@]12NC(=O)[C@H](C)NC2=O | inactive | inactive | Active | Active |
| C=CC(C)(C)c1[nH]c2ccccc2c1[C@@H]1[C@@H](c2c(C(C)(C)C=C)[nH]c3ccccc23)[C@@]2(NC(=O)[C@H](C)NC2=O)[C@]12NC(=O)[C@H](C)NC2=O | inactive | inactive | Active | Active |
| C=CC(C)(C)c1[nH]c2ccccc2c1[C@@H]1[C@@H](c2c(C(C)(C)C=C)[nH]c3ccccc23)[C@@]2(NC(=O)[C@@H](C)NC2=O)[C@]12NC(=O)[C@@H](C)NC2=O | inactive | inactive | Active | Active |
